Experimental data published in ChEMBL document CHEMBL1649416, “Structure-based design of potent and selective 2-(quinazolin-2-yl)phenol inhibitors of checkpoint kinase 2” (J Med Chem, 2011).

Assay: Metabolic stability in mouse microsomes assessed as decrease in parent compound level after 30 mins by LC/MS
Assay type: ADME, Microsome
Conditions: read-out: Activity
Outline: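 Compounds were incubated with mouse liver microsomes supplemented with UDP-glucuronosyltransferase, covering primary and secondary metabolism. Turnover was expressed as % of parent metabolized at 30 min.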

Row | metabolised at 0.5 h | SMILES
1 | 25% | Oc1ccccc1-c1nc(N[C@H]2CCNC2)c2ccccc2n1
2 | 27% | Oc1ccc(-c2cc[nH]n2)cc1-c1nc(N[C@H]2CCNC2)c2ccccc2n1
3 | 27% | Oc1ccc(F)cc1-c1nc(N[C@H]2CCNC2)c2ccccc2n1

Second part, the compound before the results:

Row | SMILES | metabolised at 0.5 h
4 | COc1cc2nc(-c3cc(F)ccc3O)nc(N[C@@H]3CNC[C@H]3C(C)(C)O)c2cc1OC | 23%
5 | COCCOc1ccc2c(N[C@H]3CCNC3)nc(-c3cc(F)ccc3O)nc2c1 | 25%
6 | CC(C)(O)[C@@H]1CNC[C@H]1Nc1nc(-c2cc(-c3cc[nH]n3)ccc2O)nc2ccccc12 | 22%
